The record followed here is PubChem BioAssay.

SMILES strings stand for the structures. Active and inactive are the calls of the source.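 Rule for the calls, unless noted: active = Her2 level under about 52% in both replicate screens, with viability over 70% of control (limit read from the data); inconclusive = Her2 under the limit in one screen only, or viability under 70%; inactive = Her2 level above the set limit.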

A short description of assay [1]: Her2 expression decrease, cell viability multiplex – SKBR3 breast tumor cells, AlphaScreen, ATP viability, primary screen (AID 461).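 For Her2 level: lower value means less Her2 protein in the cells.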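 For viability: percent of carrier control wells set as 100% viability.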 The conditions noted are these: SKBR3 Her2 protein level, 18-24 h, measured here: SKBR3 viability, ATP luminescence, at 10 µM. (Bead proximity is the source of the signal in Alpha formats.)
For assay [2], the target named is Receptor tyrosine-protein kinase erbB-2 (Homo sapiens) (UniProt P04626). Described as above. The conditions noted are these: 18-24 h, at 10 µM, stronger effect = lower value.
The nature of assay [3]: reduced viability of SK-BR-3 breast cancer cells – cell-based, 24 h, human, pilot screen (AID 572;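 active = viability at or below 10% of carrier control in both of two separate runs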;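 note: compound exposure lasted between 18 and 24 h rather than exactly 24 h; 100% = carrier-treated control wells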). The conditions noted are these: SK-BR-3 viability, CellTiter-Glo luminescence, at 10 µM, stronger effect = lower value. Background: In ATP-based viability assays light output follows the ATP content of the culture.
Assay [4] in a line: HUVEC growth inhibition – cell-based, human, primary screen (AID 575;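 active = viability at or below 30% in both replicate assays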;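 note: 100% = median of untreated cell wells with 0.1% DMSO on each plate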). The conditions noted are these: HUVEC proliferation, CellTiter-Glo luminescence, 72 h; at 10 µM; stronger effect = lower value. Summed up:
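Test system: primary human umbilical vein endothelial cells; medium: endothelial basal medium with 2% FBS plus growth supplements; dosing: 10 µM compound only; times: 72 h treatment at 37 °C; signal: CTG luminescence; read-out: % viability relative to median vehicle-well signal on each plate; control set: vehicle and MePR control wells; plate: 384-well, collagen-coated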

Assay [5] in a line: H69AR cell proliferation blockers – human, duplicate replicates, primary screen (AID 580;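 active = viability at or under a set limit in both replicates, limit being median viability minus 3 SD, cut at about 48% in these data, passing the limit was not always enough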;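 note: 100% = mean luminescence of untreated wells and 0% = no signal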). The conditions noted are these: H69AR lung tumor cells viability, ATP luminescence, 72 h; at 10 µM; stronger effect = lower value.
Assay [6] is described as follows: MRP1 drug-resistance reversers in H69AR cells – cell-based, doxorubicin co-treatment, pilot screen (AID 601;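 active = viability loss from added drug above about 55%, and viability with drug at most 40%, in both replicates, limit read from the data, passing the limit was not always enough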). The conditions noted are these: CellTiter-Glo, 72 h, at 10 µM; for differential viability (reversal): stronger effect = higher value.
A short description of assay [7]: yeast transport mutant growth inhibition pilot in 384-well plates, post-Golgi transport modulator project (AID 636; in the data active = inhibition above about 31%). The conditions noted are these: absorbance 615 nm, about 18 h, stronger effect = higher value.
Assay [8] in a line: growth suppression of yeast trafficking mutant, preliminary HTS, modulators of trafficking downstream of Golgi apparatus project, 1536-format plate, OD 615 nm (AID 637; in the data active = inhibition above about 30%). The conditions noted are these: yeast transport mutant growth, absorbance 615 nm, 18 h; stronger effect = higher value.
[9] abbreviates: H69AR cells + 2 uM doxorubicin, measured here: viability with 2 uM doxorubicin, stronger effect = lower value.
[10] abbreviates: H69AR cells, compound alone cytotoxicity.

Chain of Receptor tyrosine-protein kinase erbB-2 (Homo sapiens) (P04626 whole entry, looked up): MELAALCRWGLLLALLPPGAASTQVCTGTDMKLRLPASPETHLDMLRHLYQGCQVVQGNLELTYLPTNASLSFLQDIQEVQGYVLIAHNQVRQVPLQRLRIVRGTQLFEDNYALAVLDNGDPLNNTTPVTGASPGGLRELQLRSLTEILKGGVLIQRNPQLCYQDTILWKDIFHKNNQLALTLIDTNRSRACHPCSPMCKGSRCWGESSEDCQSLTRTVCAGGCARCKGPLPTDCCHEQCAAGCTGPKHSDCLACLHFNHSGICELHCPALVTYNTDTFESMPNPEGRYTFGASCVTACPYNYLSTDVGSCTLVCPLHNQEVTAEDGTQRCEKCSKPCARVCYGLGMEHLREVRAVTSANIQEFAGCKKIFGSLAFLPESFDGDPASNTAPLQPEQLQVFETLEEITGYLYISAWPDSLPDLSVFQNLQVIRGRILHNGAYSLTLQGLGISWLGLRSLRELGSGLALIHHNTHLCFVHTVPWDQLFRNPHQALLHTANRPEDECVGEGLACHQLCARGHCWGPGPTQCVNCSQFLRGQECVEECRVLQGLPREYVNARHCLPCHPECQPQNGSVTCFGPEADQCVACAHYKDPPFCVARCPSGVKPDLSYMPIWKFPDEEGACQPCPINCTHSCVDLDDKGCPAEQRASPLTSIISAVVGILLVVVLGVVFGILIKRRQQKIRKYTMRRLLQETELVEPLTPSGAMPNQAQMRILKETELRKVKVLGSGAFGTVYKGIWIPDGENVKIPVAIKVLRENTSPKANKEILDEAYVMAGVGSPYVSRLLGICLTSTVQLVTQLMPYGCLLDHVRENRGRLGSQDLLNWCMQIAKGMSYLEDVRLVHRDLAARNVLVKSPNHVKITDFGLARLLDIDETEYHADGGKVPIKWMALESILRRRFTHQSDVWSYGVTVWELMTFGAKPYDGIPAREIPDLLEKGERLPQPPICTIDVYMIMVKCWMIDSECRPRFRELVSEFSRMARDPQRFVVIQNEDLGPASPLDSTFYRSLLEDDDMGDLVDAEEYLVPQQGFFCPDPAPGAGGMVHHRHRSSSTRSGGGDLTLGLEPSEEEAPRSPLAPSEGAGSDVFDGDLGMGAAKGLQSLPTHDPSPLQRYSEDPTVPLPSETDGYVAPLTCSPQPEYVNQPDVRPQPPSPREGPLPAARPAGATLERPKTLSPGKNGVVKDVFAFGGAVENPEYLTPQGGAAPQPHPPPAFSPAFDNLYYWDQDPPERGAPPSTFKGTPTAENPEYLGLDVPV

One may read the viability as a read-out of living cells in per cent, often relative to untreated cells. In general, inhibition refers to the relative decrease from the control value, in per cent. On to `Cc1cc(C)cc(NC(=O)c2nnn(Cc3cc(C)ccc3C)c2N)c1`, for which the viability in assay [1] was 111%; in assay [3], 111% (inactive); in assay [4] it was 71.3% (inactive); in assay [5], 88.1% (inactive); in assay [6] (setting [9]), 90.9%; in assay [6] (setting [10]) it was 88.1%. For the same molecule, the Her2 level in assay [2] was 92% (inactive). In addition, the differential viability (reversal) in assay [6] (H69AR cells + 2 uM doxorubicin) was -2.83% (inactive). Further, the inhibition in assay [7] was -0.8% (inactive); in assay [8], -1.33% (inactive).
As to `O=S(=O)(NCC1CCCO1)c1ccc(S(=O)(=O)N2CCc3ccccc3C2)cc1` (stereo not given), the viability in assay [1] is 90%; in assay [3], 90% (inactive); in assay [4], 94.9% (inactive); in assay [5], 94.8% (inactive); in assay [6] (setting [9]), 89.8%; in assay [6] (setting [10]), 94.8%. Also, in assay [2], the Her2 level is 93.5% (inactive). Further, the differential viability (reversal) in assay [6] (H69AR cells + 2 uM doxorubicin) is 5.08% (inactive). In addition, the results for the inhibition in assay [7] and in assay [8] were 0.26% (inactive) and 2.42% (inactive), respectively.
Turning to `COc1ccc(C(=O)N2CCN(C3CCCCC3)CC2)c(OC)c1`, the viability in assay [1] is 82.5%; in assay [3], 82.5% (inactive); in assay [4], 88.3% (inactive); in assay [5], 95.3% (inactive); in assay [6] (setting [9]), 94.9%; in assay [6] (setting [10]) it was 95.3%. Also, the Her2 level in assay [2] is 104% (inactive). In addition, in assay [6] (H69AR cells + 2 uM doxorubicin), the differential viability (reversal) was 0.4% (inactive). The inhibition in assay [7] is -2.53% (inactive); in assay [8], 11.8% (inactive).
As to `Cc1c(NS(=O)(=O)c2ccc3c(c2)n(C)c(=O)n3C)c(=O)n(-c2ccccc2)n1C`, the viability in assay [1] is 113%; in assay [3] it was 113% (inactive); in assay [4], 87.3% (inactive); in assay [5] it was 94.2% (inactive); in assay [6] (setting [9]), 90.8%; in assay [6] (setting [10]), 94.2%. For the same molecule, the Her2 level in assay [2] was 93% (inactive). Further, in assay [6] (H69AR cells + 2 uM doxorubicin), the differential viability (reversal) is 3.4% (inactive). In addition, the inhibition is -4.67% (inactive) in assay [7] and -0.98% (inactive) in assay [8].
On to `COc1ccccc1CNS(=O)(=O)c1cccc(S(=O)(=O)N2CCOCC2)c1`, for which the viability in assay [1] was 91.5%; in assay [3] it was 91.5% (inactive); in assay [4] it was 81.6% (inactive); in assay [5], 91.7% (inactive); in assay [6] (setting [9]), 88.3%; in assay [6] (setting [10]), 91.7%. Also, in assay [2], the Her2 level was 101% (inactive). In addition, the differential viability (reversal) in assay [6] (H69AR cells + 2 uM doxorubicin) was 3.38% (inactive). The inhibition in assay [7] was -3.2% (inactive); in assay [8] it was -1.48% (inactive).
Turning to `COc1cc(C(N)=O)ccc1OCc1ccccc1`, the viability in assay [1] was 86%; in assay [3] it was 86% (inactive); in assay [4], 91.6% (inactive); in assay [5], 98.7% (inactive); in assay [6] (setting [9]), 90.8%; in assay [6] (setting [10]), 98.7%. Moreover, the Her2 level in assay [2] was 83.5% (inactive). In assay [6] (H69AR cells + 2 uM doxorubicin), the differential viability (reversal) was 8% (inactive). Also, the inhibition in assay [7] is -1.45% (inactive); in assay [8] it was -7.14% (inactive).
As to `CC(C)CCNC(=O)NC(=O)CSc1nnc(-c2ccccc2F)n1N`, the viability in assay [1] was 94%; in assay [3] it was 94% (inactive); in assay [4] it was 99.9% (inactive); in assay [5], 98.1% (inactive); in assay [6] (setting [9]) it was 91.9%; in assay [6] (setting [10]) it was 98.1%. For the same molecule, the Her2 level in assay [2] is 108% (inactive). Besides, in assay [6] (H69AR cells + 2 uM doxorubicin), the differential viability (reversal) was 6.23% (inactive). Besides, the inhibition in assay [7] was 8.03% (inactive); in assay [8], 14.8% (inactive).
As for `Cn1nnc2c(sc3nc(N4CCOCC4)c4c(c32)CCCC4)c1=O`, the viability in assay [1] is 100%; in assay [3] it was 100% (inactive); in assay [4], 90.9% (inactive); in assay [5], 81.6% (inactive); in assay [6] (setting [9]), 89.3%; in assay [6] (setting [10]), 81.6%. Further, in assay [2], the Her2 level is 114% (inactive). Further, the differential viability (reversal) in assay [6] (H69AR cells + 2 uM doxorubicin) was -7.71% (inactive). Moreover, the inhibition was -0.53% (inactive) in assay [7] and -5.08% (inactive) in assay [8].
Consider `CCOc1cc2oc(=O)c3c(c2cc1Cl)CCC3`, for which the viability in assay [1] is 106%; in assay [3] it was 106% (inactive); in assay [4] it was 102% (inactive); in assay [5], 85.6% (inactive); in assay [6] (setting [9]), 77.5%; in assay [6] (setting [10]) it was 85.6%. The Her2 level in assay [2] is 96% (inactive). For the same molecule, the differential viability (reversal) in assay [6] (H69AR cells + 2 uM doxorubicin) was 8.13% (inactive). In addition, the inhibition is -3.84% (inactive) in assay [7] and 2.38% (inactive) in assay [8].
Consider `Cc1cc(C)nc(N2CCC(C(=O)Nc3ccc4c(c3)CCC4)CC2)n1`, for which the viability in assay [1] is 81.5%; in assay [3], 81.5% (inactive); in assay [4], 54.9% (inactive); in assay [5], 103% (inactive); in assay [6] (setting [9]), 96%; in assay [6] (setting [10]), 103%. For the same molecule, in assay [2], the Her2 level was 85% (inactive). Besides, the differential viability (reversal) in assay [6] (H69AR cells + 2 uM doxorubicin) was 7.34% (inactive). The inhibition in assay [7] was -4.74% (inactive); in assay [8], -2.67% (inactive).
As for `COc1cc2c(cc1OC)C(c1ccccc1O)N(C1CC(=O)N(c3ccccc3)C1=O)CC2` (stereo not given), the viability in assay [1] is 113%; in assay [3], 113% (inactive); in assay [4], 97.7% (inactive); in assay [5], 99.8% (inactive); in assay [6] (setting [9]), 81.5%; in assay [6] (setting [10]), 99.8%. Also, the Her2 level in assay [2] was 96.5% (inactive). Moreover, in assay [6] (H69AR cells + 2 uM doxorubicin), the differential viability (reversal) is 18.3% (inactive). Further, the values for the inhibition in assay [7] and in assay [8] were -4.42% (inactive) and -5.08% (inactive), respectively.
Turning to `O=C(NC1CCCCC1)N(Cc1ccc(F)cc1)Cc1nc2ccccc2c(=O)[nH]1`, the viability in assay [1] is 98.5%; in assay [3] it was 98.5% (inactive); in assay [4] it was 78.2% (inactive); in assay [5], 100% (inactive); in assay [6] (setting [9]), 92.4%; in assay [6] (setting [10]) it was 100%. Further, the Her2 level in assay [2] is 80% (inactive). In assay [6] (H69AR cells + 2 uM doxorubicin), the differential viability (reversal) is 7.63% (inactive). For the same molecule, the inhibition is -5.66% (inactive) in assay [7] and -1.83% (inactive) in assay [8].
As for `CC(C)(C)c1nc(CN2CCOCC2)ccc1O`, the viability in assay [1] was 109%; in assay [3], 109% (inactive); in assay [4] it was 106% (inactive); in assay [5] it was 101% (inactive); in assay [6] (setting [9]) it was 96.6%; in assay [6] (setting [10]), 101%. Also, the Her2 level in assay [2] was 96.5% (inactive). In assay [6] (H69AR cells + 2 uM doxorubicin), the differential viability (reversal) was 4.21% (inactive). Further, the inhibition in assay [7] was -7.03% (inactive); in assay [8] it was -0.82% (inactive).
Turning to `CCOC(=O)C1=C(CSc2nc(C)cc(C)c2C#N)OC(N)=C(C#N)C1c1cccs1` (stereo not given), the viability in assay [1] was 108%; in assay [3], 108% (inactive); in assay [4] it was 78.5% (inactive); in assay [5] it was 83.1% (inactive); in assay [6] (setting [9]), 74.5%; in assay [6] (setting [10]), 83.1%. The Her2 level in assay [2] is 85.5% (inactive). Moreover, the differential viability (reversal) in assay [6] (H69AR cells + 2 uM doxorubicin) is 8.64% (inactive). Further, the inhibition in assay [7] was -5.33% (inactive); in assay [8] it was 0.16% (inactive).
In the case of `Cn1cccc1Cc1nnc(SCC(=O)Nc2ccccc2F)n1CCc1ccccc1`, the viability was 78.5% in assay [1]; 78.5% (inactive) in assay [3]; 89.4% (inactive) in assay [4]; 83.7% (inactive) in assay [5]; 82.1% in assay [6] (setting [9]); 83.7% in assay [6] (setting [10]). For the same molecule, in assay [2], the Her2 level is 91% (inactive). For the same molecule, the differential viability (reversal) in assay [6] (H69AR cells + 2 uM doxorubicin) was 1.68% (inactive). Besides, the inhibition in assay [7] was 1.15% (inactive); in assay [8], 2.67% (inactive).
For the molecule `CCCCC(CC)C(=O)Nc1ccccc1C#N` (stereo not given), the viability in assay [1] is 96%; in assay [3] it was 96% (inactive); in assay [4] it was 98.6% (inactive); in assay [5], 89.1% (inactive); in assay [6] (setting [9]), 80.1%; in assay [6] (setting [10]), 89.1%. The Her2 level in assay [2] is 95% (inactive). Further, the differential viability (reversal) in assay [6] (H69AR cells + 2 uM doxorubicin) is 8.93% (inactive). In addition, the inhibition in assay [7] was -4.34% (inactive); in assay [8], 4.29% (inactive).
